Measured values reported in paper PMC11447725 (ACS Omega, 2024).
Several values for one entry are separate records, joined by “and”; a condition that tells them apart may be missing. Identical values can stand only once. Like-named read-outs stand apart in the source and are kept apart here. Values belong to the compound of their own block, whether it stands above or below them.

Legend:
[1] = mice, cited from earlier work
[2] = Tissue distribution of HHC; assay type: in vivo, mice; details: male, mouse, ip, 40 mg/kg
Summary of the method: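 Mice were dosed 40 mg/kg IP in 0.1% DMSO/1% hydroxyethyl cellulose, and liver, kidney and brain were removed at the plasma sampling times (n = 4; brain n = 3). Tissues were homogenised 1:10 (w/w) in PBS. Brain was extracted like plasma; kidney and liver received acetone precipitation before MTBE extraction with butylparaben IS. Negative-ESI LC-MS/MS MRM, calibrated at 5–500 ng/mL. Noncompartmental parameters.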

[3] = Pharmacokinetics of HHC in plasma after single IP administration in mice; assay type: in vivo; details: 40 mg/kg
Summary of the method: (§1)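 Male mice (18–22 g, acclimatised 1 week) received a single 40 mg/kg dose, IP or by oral gavage, in 0.1% DMSO diluted in 1% hydroxyethyl cellulose (10 μL/g). Four mice per time point (predose, 5–30 min, 1, 2, 4, 8, 24 h) were bled from the left ventricle under anaesthesia into EDTA. Plasma underwent MTBE extraction with butylparaben IS, then negative-ESI LC-MS/MS MRM. Noncompartmental analysis.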

[4] = Long-term stability of HHC in mice plasma at −30 ± 10 °C; assay type: in vitro ADME; details: 20 days; for accuracy after storage / observed conc. after storage: n = 3
Summary of the method: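 Blank mouse plasma was spiked at 15 and 375 ng/mL (n = 3) and kept at −30 ± 10 °C for 20 days. Samples were then extracted with MTBE using butylparaben IS and quantified by LC-MS/MS against daily calibration curves. Results were compared with nominal values; acceptance was precision within 15% and accuracy within ±15%.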

[5] = pH 7.4; cited from earlier work
[6] = Stock solution stability at −30 ± 10 °C; assay type: physicochemical; details: for observed conc. after storage: stock solution in methanol, 22 days; for observed conc. after storage / accuracy after storage: n = 3; for time stable in stock solution / accuracy after storage: stock solution; for accuracy after storage: 22 days (text: 20 days), vs fresh
Summary of the method: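 HHC and IS methanol stocks were diluted in methanol to 375 and 110 ng/mL (n = 3) and stored at −30 ± 10 °C for 22 days. Peak responses by LC-MS/MS were compared with freshly prepared stocks, and results were checked against nominal values (precision within 15%, accuracy within ±15%).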

[7] = Pharmacokinetics of HHC in plasma after single oral administration in mice; assay type: in vivo; details: 40 mg/kg
Summary of the method: as §1

[8] = oral administration, rats; cited from earlier work
[9] = rats, cited from earlier work
[10] = after intravenous curcumin 20 mg/kg

Compound: COc1cc(CCC(=O)CC(=O)CCc2ccc(O)c(OC)c2)ccc1O [tetrahydrocurcumin]
- AUC0–∞ [1, 10]: 12.0 ± 4.0 mg·min/L
- detection in liver [1, 10]: detectable

- AUC(0-inf) ([2]; brain): 21.1 ng·h/mL
- AUC(0-t) ([2]; brain): 18.7 ng·h/mL
- Cmax ([2]; brain): 120 ± 54.1 ng/mL
- MRT inf ([2]; brain): 2.04 h
- MRT last ([2]; brain): 1.05 h
- Tmax ([2]; brain): 5 min
- half-life ([2]; brain): 1.77 ± 0.98 h
- Cmax ([2]; kidney): 1700 ± 897 ng/mL
- MRT inf ([2]; kidney): 1.94 h
- MRT last ([2]; kidney): 1.6 h
- Tmax ([2]; kidney): 6.3 min
- half-life ([2]; kidney): 1.7 ± 0.623 h
- MRT inf ([2]; liver): 2.67 h
- MRT last ([2]; liver): 2.6 h
- Tmax ([2]; liver): 5 min
- half-life ([2]; liver): 1.74 ± 0.43 h
- Cmax after IP relative to oral administration ([3]; mice, IP vs oral): 47.90 times and 47.9 times
- Cmax ([3]; male, mouse, ip): 9300 ± 4290 ng/mL
- MRT inf ([3]; male, mouse, ip): 0.875 h
- MRT last ([3]; male, mouse, ip): 0.708 h
- half-life ([3]; male, mouse, ip, T1/2, IP 40 mg/kg, mice, n = 4): ~1.52 h
- Tmax ([3]; male, mouse, ip, Tmax, IP 40 mg/kg, mice, n = 4): ~5 min
- half-life ([3]; male, mouse, ip, half-life, IP 40 mg/kg, mice): ~1.52 h
- stability in plasma samples [4]: stable
- accuracy after storage ([4]; HQC nominal 375.00 ng/mL): 94.81%
- observed conc. after storage ([4]; HQC nominal 375.00 ng/mL): 355.53 ± 34.51 ng/mL
- accuracy after storage ([4]; LQC nominal 15.00 ng/mL): 90.27%
- observed conc. after storage ([4]; LQC nominal 15.00 ng/mL): 13.54 ± 1.03 ng/mL
- time stable in stock solution [6]: at least 22 days
- observed conc. after storage ([6]; nominal 375.00 ng/mL): 398.08 ± 1.45 ng/mL
- accuracy after storage [6]: 106.15%
- AUC(0-inf) ([7]; male, mouse, po): 142 ng·h/mL
- AUC(0-t) ([7]; male, mouse, po): 127 ng·h/mL
- Cmax ([7]; male, mouse, po): 194 ± 43.5 ng/mL
- MRT inf ([7]; male, mouse, po): 2.58 h
- MRT last ([7]; male, mouse, po): 1.61 h
- half-life ([7]; male, mouse, po, T1/2, oral 40 mg/kg, mice, n = 4): ~2.17 h
- Tmax ([7]; male, mouse, po, Tmax, oral 40 mg/kg, mice, n = 4): ~0.25 h
- half-life ([7]; male, mouse, po, half-life, oral 40 mg/kg, mice): ~2.17 h
- percent relative bioavailability (AUC0–t oral / AUC0–t IP) ([7]; oral vs IP, mice): 12.28%
Compound: COc1cc(CCC(=O)CC(O)CCc2ccc(O)c(OC)c2)ccc1O (stereo not shown) [HHC, hexahydrocurcumin]
- stability compared with curcumin [5]: superior stability to curcumin

Compound: COc1cc(/C=C/C(=O)CC(=O)/C=C/c2ccc(O)c(OC)c2)ccc1O [curcumin]
- half-life [8]: 0.545 h
- elimination half-life (T1/2,β) ([9]; intravenous 10 mg/kg): 0.742 ± 0.125 h
- Tmax ([9]; oral 500 mg/kg): 0.695 ± 0.09 h
- elimination half-life (T1/2,β) ([9]; oral 500 mg/kg): 0.468 ± 0.0933 h
- oral bioavailability [9]: approximately 1%
- AUC0–∞ [1, 10]: 107.0 ± 18.3 mg·min/L
- T1/2,z ([1]; intravenous curcumin 20 mg/kg, plasma): 0.538 ± 0.18 h

- time stable in stock solution [6]: at least 22 days
- observed conc. after storage ([6]; nominal 110.10 ng/mL): 112.08 ± 0.90 ng/mL
- accuracy after storage [6]: 101.80%
Compound: CCCCOC(=O)c1ccc(O)cc1 [IS, butylparaben, reference compound]

Compound: COc1cc(/C=C/C(=O)CC(=O)CCc2ccc(O)c(OC)c2)ccc1O [dihydrocurcumin]
- AUC0–∞ [1, 10]: 6.0 ± 1.2 mg·min/L
- detection in kidneys [1, 10]: present
